The source of these data is ChEMBL document CHEMBL1145990, “Synthesis and in vitro antitumor activity of phenanthrolin-7-one derivatives, analogues of the marine pyridoacridine alkaloids ascididemin and meridine: structure-activity relationship” (J Med Chem, 2003).

As usually defined, the IC50 is the concentration that gives 50% inhibition. Higher therefore signals weaker potency in that assay. As a reminder, the MTD is the highest dose tested that stayed within the study's limit of toxicity. Low readings indicate a narrow tolerated range, high ones a wide tolerated range.

Where only a bound is given, the exact number is not on record here.

Assay [1] deals with U-87 MG. Kind of assay: In vitro antitumor effects against human U87MG cell lines. Format: functional, cell-based, U-87MG ATCC. The essentials:
(§1)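 Cells grown at 37°C in sealed dishes in MEM with 5% FCS, seeded at 40000 cells/mL and allowed 24 h to plate. Six concentrations from 10 µM to 0.1 nM were tested. Growth was read by MTT reduction to formazan at 570 nm (630 nm reference), in sextuplicate. IC50 is the concentration giving 50% growth inhibition versus control, as the mean of three independent assays.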

The subject of assay [2] is U373 MG. Kind of assay: In vitro antitumor effects against human U-373MG cell lines. Format: functional, cell-based, U-373MG ATCC. Put shortly: as §1
For assay [3], the system named is A549. Kind of assay: In vitro antitumor effects against human A-549 cell lines. Format: functional, cell-based. The essentials: as §1
Assay [4] has as its system J82. Description: In vitro antitumor effects against human J82 cell lines. The class given is functional, cell-based. The essentials: as §1
Assay [5] concerns T47D. Kind of assay: In vitro antitumor effects against human T-47D cell lines. Format: functional, cell-based. Put shortly: as §1
The subject of assay [6] is Mus musculus. Description: Maximum tolerated dose following single i.p. injection to B6D2F1/jico mice. The class given is functional. Put shortly:
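Healthy non-tumour-bearing B6D2F1 mice given one acute intraperitoneal dose at 5, 10, 20, 40, 80 or 160 mg/kg. Three mice per dose group. Survival and body weight recorded for up to 28 days after injection. MTD taken as the highest dose tolerable acutely.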

Assay [7] deals with HCT-15. Description: In vitro antitumor effects against human HCT-15 cell lines. Format: functional, cell-based. The essentials: as §1
For assay [8], the system named is LoVo. Kind of assay: In vitro antitumor effects against human LoVo cell lines. The class given is functional, cell-based. Put shortly: as §1
Assay [9] concerns SW1088. Description: In vitro antitumor effects against human SW 1088 cell lines. The class given is functional, cell-based.
Assay [10] relates to A-427. Kind of assay: In vitro antitumor effects against human A-427 cell lines. The class given is functional, cell-based. The essentials:
as §1

Assay [11] relates to PC-3. Description: In vitro antitumor effects against human PC-3 cell lines. Format: functional, cell-based. The essentials:
as §1

Assay [12] concerns MCF7. Description: In vitro antitumor effects against human MCF-7 cell lines. Format: functional, cell-based. The essentials: as §1
Assay [13] has as its system T-24. Description: In vitro antitumor effects against human T24 cell lines. Format: functional, cell-based. Put shortly: as §1

Consider `COc1cnc2c3c(nccc13)-c1cccnc1C2=O`, for which the IC50 in assay [1] stood at 50 nM; in [2], 70 nM; in assay [3], 50 nM; in assay [4] it was 800 nM; in assay [5] it was 6000 nM; in assay [7] it was 90 nM. For the same molecule, the IC50 in assay [8] came to 700 nM; in [9], 80 nM; in [10], 70 nM; in [11], 80 nM; in assay [12], 60 nM; in [13], 60 nM. Moreover, in assay [6], the MTD was more than 160 mg/kg.
Regarding `O=C1c2c(Cl)ccnc2-c2nccc3ccnc1c23`, the IC50 in assay [1] worked out at 800 nM; in assay [2] it was 4000 nM; in assay [3], 800 nM; in [4], 4000 nM; in assay [5] it was 1000 nM; in [7], 1000 nM. Moreover, the IC50 in assay [8] stood at 1000 nM; in assay [9] it was 4000 nM; in [10] it was 700 nM; in [11], 5000 nM; in [12], 600 nM; in assay [13], 3000 nM. The same molecule had an MTD in [6] of 20 mg/kg.
As to `COc1ccnc2c1-c1nccc3ccnc(c13)C2=O`, the IC50 in [1] came out at 100 nM; in [2] it was 100 nM; in assay [3], 300 nM; in [4], 2000 nM; in assay [5], 3000 nM; in assay [7], 100 nM. Also, the IC50 in assay [8] came to 300 nM; in [9], 2000 nM; in assay [10], 70 nM; in assay [11] it was 900 nM; in [12], 200 nM; in [13] it was 300 nM. Moreover, in [6], the MTD was determined as 5 mg/kg.
`O=C1c2nccc(O)c2-c2nccc3ccnc1c23`: the IC50 in [1] was 8000 nM; in [2], 6000 nM; in assay [3] it was 6000 nM; in assay [4] it was 6000 nM; in assay [5], 6000 nM; in assay [7], 6000 nM. The IC50 was 5000 nM in [8]; 6000 nM in [9]; 6000 nM in [10]; more than 10000 nM in assay [11]; 5000 nM in assay [12]; 8000 nM in [13]. This molecule registered an MTD in assay [6] of 10 mg/kg.
On to `COc1cnc2c3c(nccc13)-c1ncccc1C2=O`, for which the IC50 in assay [1] is 300 nM; in [2], 600 nM; in assay [3] it was 500 nM; in assay [4], 4000 nM; in [5] it was 7000 nM; in [7] it was 700 nM. The IC50 in assay [8] worked out at 5000 nM; in assay [9], 300 nM; in [10], 500 nM; in assay [11], 500 nM; in [12] it was 400 nM; in assay [13], 500 nM. In assay [6], this molecule displayed an MTD of more than 160 mg/kg.
For the molecule `COc1ccnc2c1C(=O)c1ncc(OC)c3ccnc-2c13`, the IC50 was determined as 800 nM in assay [1]; 2000 nM in assay [2]; 5000 nM in [3]; 5000 nM in assay [4]; 5000 nM in assay [5]; 3000 nM in assay [7]. The IC50 in [8] was found to be 800 nM; in assay [9] it was 3000 nM; in [10], 800 nM; in assay [11], 800 nM; in assay [12], 2000 nM; in assay [13] it was 2000 nM. In assay [6], this molecule gave an MTD of 80 mg/kg.
With `CN(C)c1cc(Cl)nc2c1-c1nccc3ccnc(c13)C2=O`, the IC50 was 6000 nM in assay [1]; 6000 nM in [2]; more than 10000 nM in [3]; 5000 nM in assay [4]; 4000 nM in [5]; 5000 nM in assay [7]. Further, the IC50 is 5000 nM in assay [8]; 5000 nM in assay [9]; 6000 nM in assay [10]; more than 10000 nM in assay [11]; 6000 nM in assay [12]; 6000 nM in assay [13]. This molecule showed an MTD in assay [6] of 40 mg/kg.
Take `COc1ccc2c(n1)C(=O)c1nccc3ccnc-2c13`: the IC50 came out at 6000 nM in assay [1]; 6000 nM in [2]; 9000 nM in assay [3]; 5000 nM in assay [4]; 6000 nM in assay [5]; 6000 nM in assay [7]. The IC50 in assay [8] was determined as 5000 nM; in assay [9], 5000 nM; in assay [10] it was 6000 nM; in [11], 6000 nM; in [12], 5000 nM; in [13], 6000 nM. The same molecule showed an MTD in assay [6] of 40 mg/kg.
As to `COc1cnc2c3c(nccc13)-c1c(N(C)C)ccnc1C2=O`, the IC50 is 3000 nM in assay [1]; 5000 nM in [2]; 3000 nM in assay [3]; 6000 nM in [4]; 4000 nM in assay [5]; 3000 nM in assay [7]. For the same molecule, the IC50 in assay [8] turned out to be 3000 nM; in [9], 6000 nM; in assay [10] it was 3000 nM; in assay [11] it was 6000 nM; in [12] it was 4000 nM; in assay [13] it was 5000 nM. The molecule also registered an MTD in assay [6] of more than 160 mg/kg.
In the case of `COc1ccnc2c1-c1nccc3c(OC)cnc(c13)C2=O`, the IC50 in [1] was determined as 8 nM; in assay [2], 7 nM; in assay [3], 5 nM; in assay [4], 200 nM; in assay [5], 60 nM; in [7] it was 40 nM. The IC50 in assay [8] amounted to 8 nM; in assay [9], 8 nM; in assay [10], 6 nM; in assay [11], 40 nM; in assay [12], 30 nM; in [13] it was 9 nM. In addition, in assay [6], the MTD was 20 mg/kg.
In the case of `COc1ccc2c(n1)-c1nccc3ccnc(c13)C2=O`, the IC50 in [1] was found to be 6000 nM; in assay [2], 5000 nM; in assay [3] it was 9000 nM; in [4] it was 5000 nM; in assay [5], 6000 nM; in assay [7] it was 6000 nM. Also, the IC50 in [8] was more than 10000 nM; in assay [9], 5000 nM; in [10] it was 6000 nM; in assay [11], 6000 nM; in assay [12], 5000 nM; in assay [13], 5000 nM. The MTD in assay [6] was more than 160 mg/kg.
Regarding `O=C1c2cccnc2-c2nccc3ccnc1c23`, the IC50 in assay [1] came out at 500 nM; in [2], 800 nM; in assay [3], 800 nM; in assay [4] it was 5000 nM; in assay [5], 700 nM; in [7], 900 nM. Further, the IC50 in assay [8] came out at 2000 nM; in [9] it was 4000 nM; in [10], 7000 nM; in [11], 5000 nM; in [12], 200 nM; in assay [13], 300 nM. Moreover, the maximal tolerated dose (MTD) in assay [6] came out at 10 mg/kg.
On to `CN(C)c1ccnc2c1-c1nccc3ccnc(c13)C2=O`, for which the IC50 in assay [1] worked out at 2000 nM; in assay [2], 1000 nM; in [3], 1000 nM; in assay [4], 4000 nM; in assay [5] it was 4000 nM; in assay [7] it was 2000 nM. For the same molecule, the IC50 was 2000 nM in [8]; 5000 nM in assay [9]; 900 nM in assay [10]; 4000 nM in assay [11]; 900 nM in assay [12]; 1000 nM in assay [13]. The MTD in assay [6] amounted to 10 mg/kg.
As to `COc1cc(OC)c2c(n1)C(=O)c1nccc3ccnc-2c13`, the IC50 in assay [1] is 5000 nM; in [2] it was 6000 nM; in [3], 6000 nM; in assay [4], 5000 nM; in [5] it was 5000 nM; in assay [7], 5000 nM. Besides, the IC50 in assay [8] amounted to 4000 nM; in [9], 5000 nM; in assay [10], 5000 nM; in [11], 6000 nM; in [12], 5000 nM; in assay [13], 6000 nM. For the same molecule, the MTD in assay [6] is 40 mg/kg.
In the case of `COc1ccnc2c1C(=O)c1nccc3ccnc-2c13`, the IC50 in assay [1] was found to be 4000 nM; in [2] it was 800 nM; in assay [3], 800 nM; in assay [4] it was 3000 nM; in assay [5] it was 400 nM; in assay [7] it was 800 nM. Also, the IC50 turned out to be 900 nM in assay [8]; 900 nM in [9]; 800 nM in assay [10]; 600 nM in [11]; 600 nM in [12]; 700 nM in assay [13]. In [6], the MTD amounted to 10 mg/kg.
As to `O=C1c2ncccc2-c2nccc3ccnc1c23`, the IC50 in assay [1] came out at 6000 nM; in [2], 4000 nM; in [3], 3000 nM; in assay [4], 5000 nM; in assay [5], 800 nM; in [7], 600 nM. Also, the IC50 in assay [8] was 2000 nM; in assay [9], 5000 nM; in assay [10] it was 700 nM; in assay [11] it was 900 nM; in assay [12], 600 nM; in assay [13] it was 800 nM. The MTD in assay [6] came out at 10 mg/kg.
For the molecule `COc1ccc2c(n1)C(=O)c1ncc(OC)c3ccnc-2c13`, the IC50 is 700 nM in assay [1]; 800 nM in assay [2]; 800 nM in [3]; 8000 nM in [4]; 1000 nM in [5]; 600 nM in assay [7]. The 50% inhibitory concentration (IC50) is 600 nM in [8]; 500 nM in [9]; 500 nM in [10]; 1000 nM in assay [11]; 500 nM in assay [12]; 600 nM in assay [13]. The same molecule yielded an MTD in assay [6] of more than 160 mg/kg.
